The source of these data is ChEMBL document CHEMBL3259768, “Structure-activity relationships for vitamin D3-based aromatic a-ring analogues as hedgehog pathway inhibitors” (J Med Chem, 2014).

The source made the active and inactive calls. The calls are words filed in the database; no cut-off is given here.

Holding throughout (assay type): cell-based
A short description of experiment [1]: Inhibition of hedgehog signaling pathway-mediated GLI1 mRNA expression in mouse C3H10T1/2 cells after 24 hrs by RT-PCR analysis in presence of (1R,3aR,4S,7aR)-7a-methyl-1-((R)-6-methylheptan-2-yl)octahydro-1H-inden-4-yl 3-hydroxybenzoate. The settings on record: C3H 10T1/2.
Experiment [2] is described as follows: Inhibition of hedgehog signaling pathway-mediated PTCH mRNA expression in mouse ASZ001 cells up to 10 uM after 24 hrs by RT-PCR analysis.
Experiment [3] in a line: Inhibition of hedgehog signaling pathway-mediated GLI1 mRNA expression in mouse C3H10T1/2 cells assessed as residual activity at 0.5 uM after 24 hrs by RT-PCR analysis relative to 20alpha-hydroxycholesterol/22(S)-hydroxycholesterol. The conditions noted are these: C3H 10T1/2. Put shortly:
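C3H10T1/2 cells co-treated with analogue and the oxysterol Hh activators 20α-hydroxycholesterol plus 22(S)-hydroxycholesterol (5 μM each) for 24 h. Gli1 mRNA measured by qPCR as % of OHC-only control (100%). Analogue at 5 μM, or at 0.5 μM where stated.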

As to `CS(=O)(=O)c1ccc(C(=O)Nc2ccc(Cl)c(-c3ccccn3)c2)c(Cl)c1`, in experiment [1], the inhibition result is “Active”. Also, in experiment [2], the inhibition entry is “inactive”. Also, the Activity in experiment [3] is 4.8%.
